Reference: the M2OR odorant receptor database

Assays:
Conditions in all cases: stereoisomer not certain
OR6X1 (Homo sapiens) = OR6X1 (Homo sapiens) (UniProt Q8NH79)
Summary of the method: (§1)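 Whether a receptor–molecule pair is responsive (active) rests on the original authors' judgment that its measured signal was statistically different from baseline. Pairs without that judgment are non-responsive (inactive). Sources used varied assay methods, commonly transient luciferase assays in mammalian cell lines.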

OR6Y1 (Homo sapiens) = OR6Y1 (Homo sapiens) (UniProt Q8NGX8)
OR6Y1 (Homo sapiens), sequence (Q8NGX8 whole entry): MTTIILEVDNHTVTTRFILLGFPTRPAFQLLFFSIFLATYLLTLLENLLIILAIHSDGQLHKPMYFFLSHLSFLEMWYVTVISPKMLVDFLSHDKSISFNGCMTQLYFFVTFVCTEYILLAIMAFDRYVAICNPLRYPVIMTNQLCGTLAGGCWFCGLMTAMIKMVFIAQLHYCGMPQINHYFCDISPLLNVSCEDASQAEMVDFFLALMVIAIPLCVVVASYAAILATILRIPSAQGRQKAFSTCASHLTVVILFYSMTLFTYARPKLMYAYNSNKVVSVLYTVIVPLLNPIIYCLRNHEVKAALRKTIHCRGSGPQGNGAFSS
Summary of the method: as §1

OR7A10 (Homo sapiens) = OR7A10 (Homo sapiens) (UniProt O76100)
OR7A10 (Homo sapiens), sequence (O76100 whole entry): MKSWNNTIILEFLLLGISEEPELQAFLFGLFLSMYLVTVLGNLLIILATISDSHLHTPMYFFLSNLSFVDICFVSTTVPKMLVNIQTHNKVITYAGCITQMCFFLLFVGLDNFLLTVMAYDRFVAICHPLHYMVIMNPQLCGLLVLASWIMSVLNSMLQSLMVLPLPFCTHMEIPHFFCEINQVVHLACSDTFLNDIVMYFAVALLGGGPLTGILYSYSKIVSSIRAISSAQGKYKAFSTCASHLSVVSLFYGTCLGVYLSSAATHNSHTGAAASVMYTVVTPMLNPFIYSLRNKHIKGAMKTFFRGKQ
Summary of the method: as §1

OR7A17 (Homo sapiens) = OR7A17 (Homo sapiens) (UniProt O14581)
OR7A17 (Homo sapiens), sequence (O14581 whole entry): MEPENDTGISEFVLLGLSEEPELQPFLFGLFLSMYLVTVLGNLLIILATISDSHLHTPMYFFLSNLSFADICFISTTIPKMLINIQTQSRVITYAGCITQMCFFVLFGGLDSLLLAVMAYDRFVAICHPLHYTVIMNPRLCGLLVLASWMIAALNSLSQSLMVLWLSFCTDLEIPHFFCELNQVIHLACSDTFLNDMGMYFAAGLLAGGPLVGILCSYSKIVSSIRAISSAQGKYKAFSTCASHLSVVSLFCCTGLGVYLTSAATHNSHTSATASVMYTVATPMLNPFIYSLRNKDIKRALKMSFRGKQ
Summary of the method: as §1

OR7A5 (Homo sapiens) = OR7A5 (Homo sapiens) (UniProt Q15622)
OR7A5 (Homo sapiens), sequence (Q15622 whole entry): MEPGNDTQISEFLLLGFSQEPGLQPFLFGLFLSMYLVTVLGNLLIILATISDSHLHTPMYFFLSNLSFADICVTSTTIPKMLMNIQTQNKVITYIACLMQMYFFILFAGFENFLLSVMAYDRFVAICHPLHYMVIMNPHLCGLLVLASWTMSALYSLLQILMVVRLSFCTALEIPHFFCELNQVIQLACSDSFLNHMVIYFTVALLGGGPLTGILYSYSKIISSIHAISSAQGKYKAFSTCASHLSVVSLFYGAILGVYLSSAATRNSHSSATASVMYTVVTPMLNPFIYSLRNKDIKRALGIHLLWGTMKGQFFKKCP
Summary of the method: as §1

OR7C1 (Homo sapiens) = OR7C1 (Homo sapiens) (UniProt O76099)
OR7C1 (Homo sapiens), sequence (O76099 whole entry): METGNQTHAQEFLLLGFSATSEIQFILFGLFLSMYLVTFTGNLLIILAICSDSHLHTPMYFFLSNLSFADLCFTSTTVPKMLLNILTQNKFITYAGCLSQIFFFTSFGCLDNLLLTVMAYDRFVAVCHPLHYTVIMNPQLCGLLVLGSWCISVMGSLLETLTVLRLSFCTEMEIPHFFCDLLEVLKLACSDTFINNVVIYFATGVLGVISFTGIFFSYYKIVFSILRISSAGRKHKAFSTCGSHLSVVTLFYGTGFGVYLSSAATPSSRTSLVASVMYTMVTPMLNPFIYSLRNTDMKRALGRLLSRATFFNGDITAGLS
Summary of the method: as §1

OR7C2 (Homo sapiens) = OR7C2 (Homo sapiens) (UniProt O60412)
OR7C2 (Homo sapiens), sequence (O60412 whole entry): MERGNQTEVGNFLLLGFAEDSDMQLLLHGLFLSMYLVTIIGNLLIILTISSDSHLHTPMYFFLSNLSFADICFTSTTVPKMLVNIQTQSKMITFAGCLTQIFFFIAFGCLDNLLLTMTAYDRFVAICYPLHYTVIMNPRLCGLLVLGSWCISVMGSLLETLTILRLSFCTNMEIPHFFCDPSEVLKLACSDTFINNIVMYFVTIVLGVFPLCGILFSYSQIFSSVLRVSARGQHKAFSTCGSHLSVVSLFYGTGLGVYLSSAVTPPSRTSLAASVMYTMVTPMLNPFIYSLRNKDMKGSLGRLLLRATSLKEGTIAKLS
Summary of the method: as §1

OR7D2 (Homo sapiens) = OR7D2 (Homo sapiens) (UniProt Q96RA2)
OR7D2 (Homo sapiens), sequence (Q96RA2 whole entry): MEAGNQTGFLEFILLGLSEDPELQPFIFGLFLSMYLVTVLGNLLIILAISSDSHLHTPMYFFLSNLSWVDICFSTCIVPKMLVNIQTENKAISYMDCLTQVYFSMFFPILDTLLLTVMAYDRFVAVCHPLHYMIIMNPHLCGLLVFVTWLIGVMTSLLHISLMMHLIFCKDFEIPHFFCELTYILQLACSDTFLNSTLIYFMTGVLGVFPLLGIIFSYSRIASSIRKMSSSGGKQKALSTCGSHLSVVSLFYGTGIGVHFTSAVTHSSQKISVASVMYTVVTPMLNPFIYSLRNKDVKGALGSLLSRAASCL
Summary of the method: as §1

OR7A5 M81I = tested on: OR7A5 M81I
OR7A5 M81I, sequence (as listed by the source, stated change not applied): as the sequence (Q15622 whole entry) above, with M81I counted along it
Summary of the method: as §1

OR7C1 V126I E171K = tested on: OR7C1 V126I E171K
Summary of the method: as §1

Measured: odorant receptor agonist call;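 also: active if original authors judged signal statistically different from baseline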

OR6X1 (Homo sapiens), sequence (Q8NH79 whole entry): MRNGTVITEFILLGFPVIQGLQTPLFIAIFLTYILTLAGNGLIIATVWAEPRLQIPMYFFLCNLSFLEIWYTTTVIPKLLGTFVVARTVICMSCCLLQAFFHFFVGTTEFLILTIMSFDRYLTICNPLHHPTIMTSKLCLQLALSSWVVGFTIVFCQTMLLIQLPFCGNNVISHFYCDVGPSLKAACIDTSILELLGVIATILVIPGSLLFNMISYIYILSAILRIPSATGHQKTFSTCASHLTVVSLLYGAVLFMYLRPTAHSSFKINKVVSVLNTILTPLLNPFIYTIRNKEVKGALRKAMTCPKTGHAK

Cc1c([N+](=O)[O-])c(C)c([N+](=O)[O-])c(C(C)(C)C)c1[N+](=O)[O-]
not listed: OR7A5 M81I | OR7C1 V126I E171K
inactive: all other assays above

C=CCOC(=O)Cc1ccccc1
inactive: all assays above
